The values that follow come from ChEMBL document CHEMBL1139467, “Specific targeting highly conserved residues in the HIV-1 reverse transcriptase primer grip region. Design, synthesis, and biological evaluation of novel, potent, and broad spectrum NNRTIs with antiviral activity” (J Med Chem, 2005).

For data set [1], the target named is Human immunodeficiency virus type 1 reverse transcriptase (Human immunodeficiency virus 1, UniProt Q72547, L100I). The experiment in a line: Inhibition of HIV1 RT L100I mutant.
Data set [2] is described as follows: Cytotoxicity against human lymphocytes by MTT assay. The format is cell-based, Lymphocyte. Conditions: read-out: TC50 (the source's name). In a few lines:
(§1)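 MTT assay run separately on NSO murine, Daudi human and 3T3 murine fibroblast cell lines and on normal human lymphocytes. Blank was subtracted from OD at 570 nm and results are reported as OD × 1000. SD was stated as never exceeding 5% of the mean.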

A short description of data set [3]: Selectivity index, ratio of CC50 for C8166 cells to IC50 for HIV-3B infected C8166 cells. The format is functional. The method, boiled down:
(§2)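 C8166 CD4+ T cells acutely infected with lymphocyte-tropic HIV-1 IIIB (titre as TCID50). EC50 is the drug concentration giving 50% survival of infected cells relative to uninfected untreated controls. CC50 comes from an MTT reduction assay on uninfected C8166 cells as 50% survival. SI = CC50/EC50. AZT serves as the treated control, run in parallel.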

The nature of data set [4]: Cytotoxicity against mouse 3T3 cells by MTT assay. The format is cell-based. The note with it: NIH3T3 cells, read-out: TC50 (the source's name). The method, boiled down: as §1
In data set [5] the test system is Human immunodeficiency virus 1. The data set can be described thus: Inhibition of HIV1-3B replication in C8166 cells. The format is functional, organism-based. The note with it: Human immunodeficiency virus 1, 3B. The method, boiled down:
as §2

Data set [6] in a line: Cytotoxicity against C8166 cells by MTT assay. The format is cell-based. The note with it: human. The method, boiled down:
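MTT reduction to formazan, read by spectrophotometry, in uninfected C8166 cells (a CD4+ T-cell line carrying an HTLV-I genome). CC50 is the concentration giving 50% survival relative to uninfected untreated control cells. It was derived with the median effect equation from pooled values within the 5–95% effective range.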

For data set [7], the target named is Human immunodeficiency virus type 1 reverse transcriptase (Human immunodeficiency virus 1, UniProt Q72547, V106A). The data set can be described thus: Inhibition of HIV1 RT V106A mutant.
A short description of data set [8]: Inhibition of HIV1 RT. Further details: species or system Human immunodeficiency virus 1. The method, boiled down:
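RNA-dependent DNA polymerase assay using 2–4 nM RT, poly(rA)/oligo(dT) 10:1 (0.3 µM 3'-OH ends) and 10 µM [3H]-dTTP, in 50 mM Tris-HCl pH 7.5 with 1 mM DTT, 0.2 mg/mL BSA, 4% glycerol and 10 mM MgCl2, at 37 °C. Acid-precipitable radioactivity was counted. Ki came from Lineweaver–Burk and Dixon plots over 0.2–5 Ki, in triplicate.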

The subject of data set [9] is Human immunodeficiency virus type 1 reverse transcriptase (Human immunodeficiency virus 1), Q72547 [K103N]. The experiment in a line: Inhibition of HIV1 RT K103N mutant at 100 uM. Also on record: scale not given: the % may be the effect or the level left.
Data set [10] deals with Human immunodeficiency virus type 1 reverse transcriptase (Human immunodeficiency virus 1, UniProt Q72547, Y188L). The data set can be described thus: Inhibition of HIV1 RT Y188L mutant.
Data set [11] in a line: Cytotoxicity against mouse NSO cells by MTT assay. The format is cell-based. Conditions: read-out: TC50 (the source's name). In a few lines:
as §1

A short description of data set [12]: Cytotoxicity against human Daudi cells by MTT assay. The format is cell-based. The note with it: read-out: TC50 (the source's name). In a few lines:
as §1

Data set [13] concerns the target Human immunodeficiency virus type 1 reverse transcriptase (Human immunodeficiency virus 1, UniProt Q72547, Y181I). The experiment in a line: Inhibition of HIV1 RT Y181I mutant.
The test system of data set [14] is Human immunodeficiency virus type 1 reverse transcriptase (Human immunodeficiency virus 1), Q72547 [Y181I]. The experiment in a line: Inhibition of HIV1 RT Y181I mutant at 100 uM.
The target in data set [15] is Human immunodeficiency virus type 1 reverse transcriptase (Human immunodeficiency virus 1, UniProt Q72547, K103N). The data set can be described thus: Inhibition of HIV1 RT K103N mutant.
Data set [16] relates to Human immunodeficiency virus 1. The experiment in a line: Inhibition of HIV1 RT at 100 uM.

Regarding `CCC1(c2cccc(Cl)c2)Oc2ccccc2-n2cccc2C1=O` (racemic), the IC50 in data set [1] was 0.6 µmol; in data set [7], 0.2 µmol; in [8] it was 0.036 µmol; in data set [10], 0.5 µmol; in data set [13], 0.8 µmol. The CC50 in data set [2] was determined as 82 µM; in data set [4], 81 µM; in [6], 7.5 µM; in data set [11] it was 81 µM; in data set [12], 84 µM. The Selectivity index in data set [3] was under 3.7. Besides, in data set [5], the EC50 is over 2000 nM. Besides, the Activity in data set [9] is under 10%.

For the compound `CCC1(c2ccc(I)cc2)Oc2ccccc2-n2cccc2C1=O` (racemic), the IC50 amounted to 1.8 µmol in [1], 17.3 µmol in data set [7], 1.2 µmol in data set [8] and 27 µmol in [10]. In [14], this compound returned an inhibition of under 10%. Further, in [9], the Activity was under 10%.

For `CCC1(c2cccc(COc3ccccc3)c2)Oc2ccccc2-n2cccc2C1=O` (racemic), the IC50 in data set [1] stood at 1.5 µmol; in data set [15], 4.9 µmol; in data set [7], 8.3 µmol; in data set [8], 0.8 µmol; in data set [10] it was 10 µmol. Moreover, in [14], the inhibition is under 10%.

In turn, `CCC1(c2ccc(/C=C/c3ccccc3)cc2)Oc2ccccc2-n2cccc2C1=O` (racemic) displayed an inhibition in data set [16] of under 10%.
